# Experimental data from ChEMBL document CHEMBL2169743, “Identification of novel 2-((1-(benzyl(2-hydroxy-2-phenylethyl)amino)-1-oxo-3-phenylpropan-2-yl)carbamoyl)benzoic acid analogues as BMP-2 stimulators” (J Med Chem, 2012).
# The source made the active and inactive calls. The rule behind the calls is not given here.
# Tests used:
# Calvarial osteoblast [1] = assay: Osteogenic activity in Sprague-Dawley rat calvarial osteoblasts assessed as BMP-2 level at 1000 nM after 48 hrs by ELISA relative to control; type: functional
# Calvarial osteoblast [2] = assay: Osteogenic activity in Sprague-Dawley rat calvarial osteoblasts assessed as BMP-2 level at 100 nM after 48 hrs by ELISA relative to control; type: functional
# Calvarial osteoblast [3] = assay: Osteogenic activity in Sprague-Dawley rat calvarial osteoblasts assessed as BMP-2 level at 0.1 nM after 48 hrs by ELISA relative to control; type: functional
# Calvarial osteoblast [4] = assay: Osteogenic activity in Sprague-Dawley rat calvarial osteoblasts assessed as BMP-2 level at 10 nM after 48 hrs by ELISA relative to control; type: functional
# Calvarial osteoblast [5] = assay: Osteogenic activity in Sprague-Dawley rat calvarial osteoblasts assessed as BMP-2 level at 1 nM after 48 hrs by ELISA relative to control; type: functional
# Calvarial osteoblast [6] = assay: Osteogenic activity in Sprague-Dawley rat calvarial osteoblasts assessed as BMP-2 mRNA expression at 0.1 to 1000 nM after 48 hrs by qPCR analysis relative to control; type: functional, cell-based
# Rattus norvegicus [7] = species: Rattus norvegicus; assay: Osteogenic activity in Sprague-Dawley rat femur drill-hole fracture model assessed as increase in osteoblast formation after 2 weeks by calcein labeling-based confocal microscopy relative to vehicle-treated control; type: functional, organism-based
# Procedure, shortened: (§1)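 Bilateral femoral diaphysis drill-hole (0.8 mm bit, 2 cm above knee) in rats, 10 per group. Daily dosing at 1.0 or 5.0 mg·kg⁻¹·day⁻¹, or gum acacia/water vehicle, from the day after injury for 2 weeks. Calcein 20 mg/kg i.p. given 2 days before autopsy. Acrylic-embedded 50 μm sections imaged by confocal microscopy; calcein intensity quantified. Mean ± SEM.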
# Rattus norvegicus [8] = assay: Toxicity in Sprague-Dawley rat assessed as effect on cuspid valve BMP-7 mRNA expression at 1 to 5 mg/kg/day after 2 weeks by qPCR analysis relative to vehicle-treated control; type: organism-based; conditions: in vivo, 336 h
# Rattus norvegicus [9] = assay: Osteogenic activity in Sprague-Dawley rat femur drill-hole fracture model assessed as bone formation at 1 mg/kg/day after 2 weeks by calcein labeling-based confocal microscopy relative to vehicle-treated control; type: functional; procedure, shortened: as §1
# Rattus norvegicus [10] = species: Rattus norvegicus; assay: Osteogenic activity in Sprague-Dawley rat femur drill-hole fracture model assessed as increase in callus regeneration after 2 weeks by calcein labeling-based confocal microscopy relative to vehicle-treated control; type: functional, organism-based; procedure, shortened: as §1
# Rattus norvegicus [11] = assay: Osteogenic activity in Sprague-Dawley rat femur drill-hole fracture model assessed as decrease in structure model index at 1 to 5 mg/kg/day after 2 weeks by micro-CT method relative to vehicle-treated control; type: functional, organism-based
# Procedure, shortened: (§2)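 Same rat femoral drill-hole model: 10 rats/group, 1.0 or 5.0 mg·kg⁻¹·day⁻¹ or gum acacia vehicle for 2 weeks starting the day after injury. Femurs taken at autopsy; μCT of the drill-hole gives BV/TV, Tb.N, Tb.Th, Tb.Sp, Conn.Dens and SMI. Mean ± SEM.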
# Calvarial osteoblast [12] = assay: Induction of mineralization in Sprague-Dawley rat calvarial osteoblasts assessed as increase of mineralized nodule formation at 10 nM after 21 days by Alizarin Red S staining relative to vehicle-treated control; type: functional, cell-based
# Procedure, shortened: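 Rat calvarial osteoblasts grown to 80% confluence, then plated at 25 000 cells/well in differentiation medium (growth medium plus 50 μg/mL ascorbic acid and […]) with 10 nM compound or vehicle. Medium changed every other day for 21 days. Cells fixed in 4% paraformaldehyde and stained with 40 mM Alizarin Red S (pH 4.5). Dye extracted with 10% acetic acid at 85 °C, neutralized, OD 405 nm read.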
# Rattus norvegicus [13] = assay: Toxicity in Sprague-Dawley rat assessed as effect on aorta BMP-7 mRNA expression at 1 to 5 mg/kg/day after 2 weeks by qPCR analysis relative to vehicle-treated control; type: organism-based; conditions: in vivo, 336 h
# Rattus norvegicus [14] = assay: Toxicity in Sprague-Dawley rat assessed as effect on aorta BMP-2 mRNA expression at 1 to 5 mg/kg/day after 2 weeks by qPCR analysis relative to vehicle-treated control; type: organism-based; conditions: in vivo, 336 h
# Calvarial osteoblast [15] = assay: Induction of type 1 collagen mRNA expression in Sprague-Dawley rat calvarial osteoblasts at 10 nM by qPCR analysis; type: functional, cell-based; conditions: TDE = time-dependent effect
# Procedure, shortened: (§3)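 Primary calvarial osteoblasts from pooled 1–2-day-old Sprague–Dawley rat pups (both sexes), released by sequential Dispase/collagenase P digestion at 37 °C. Cells kept in osteoblast differentiation medium with 10 nM compound or vehicle and sampled at several time points (24 h up to 72 h) for qPCR. Results given as fold change, mean ± SEM, triplicate.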
# MC3T3-E1 [16] = assay: Inhibition of 20S proteasome in mouse MC3T3-E1 cells at 100 nM after 48 hrs by Bradford assay; type: cell-based
# Procedure, shortened: (§4)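 MC3T3-E1 cells seeded at 2 × 10⁶/well and treated for 48 h. Lysed in HEPES pH 7.5/EDTA/NaCl/1% Triton X-100 on ice; protein measured by Bradford. 10 μg lysate incubated with fluorogenic 20S proteasome substrate for 1 h at 37 °C in the dark, fluorescence read at 380/460 nm. Lactacystin 25 μM as reference. Mean ± SEM, three independent experiments.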
# Rattus norvegicus [17] = assay: Osteogenic activity in Sprague-Dawley rat femur drill-hole fracture model assessed as decrease in trabecular spacing at 1 to 5 mg/kg/day after 2 weeks by micro-CT method relative to vehicle-treated control; type: functional, organism-based; procedure, shortened: as §2
# Rattus norvegicus [18] = assay: Osteogenic activity in Sprague-Dawley rat femur drill-hole fracture model assessed as increase in trabecular thickness at 1 to 5 mg/kg/day after 2 weeks by micro-CT method relative to vehicle-treated control; type: functional, organism-based; procedure, shortened: as §2
# Rattus norvegicus [19] = assay: Osteogenic activity in Sprague-Dawley rat femur drill-hole fracture model assessed as increase in connection density at 1 to 5 mg/kg/day after 2 weeks by micro-CT method relative to vehicle-treated control; type: functional, organism-based; procedure, shortened: as §2
# Rattus norvegicus [20] = assay: Osteogenic activity in Sprague-Dawley rat femur drill-hole fracture model assessed as increase in trabecular number at 1 to 5 mg/kg/day after 2 weeks by micro-CT method relative to vehicle-treated control; type: functional, organism-based; procedure, shortened: as §2
# Rattus norvegicus [21] = assay: Osteogenic activity in Sprague-Dawley rat femur drill-hole fracture model assessed as increase in bone volume/trabecular volume at 1 to 5 mg/kg/day after 2 weeks by micro-CT method relative to vehicle-treated control; type: functional, organism-based; procedure, shortened: as §2
# MC3T3-E1 [22] = assay: Inhibition of 20S proteasome in mouse MC3T3-E1 cells after 48 hrs by Bradford assay; type: cell-based; procedure, shortened: as §4
# Rattus norvegicus [23] = assay: Toxicity in Sprague-Dawley rat assessed as effect on cuspid valve BMP-2 mRNA expression at 1 to 5 mg/kg/day after 2 weeks by qPCR analysis relative to vehicle-treated control; type: organism-based; conditions: in vivo, 336 h
# Calvarial osteoblast [24] = assay: Induction of Runx mRNA expression in Sprague-Dawley rat calvarial osteoblasts at 10 nM by qPCR analysis; type: functional, cell-based; conditions: TDE = time-dependent effect; procedure, shortened: as §3
# Rattus norvegicus [25] = assay: Toxicity in Sprague-Dawley rat assessed as effect on cuspid valve BMP-4 mRNA expression at 1 to 5 mg/kg/day after 2 weeks by qPCR analysis relative to vehicle-treated control; type: organism-based; conditions: in vivo, 336 h
# Calvarial osteoblast [26] = assay: Induction of BMP-2 mRNA expression in Sprague-Dawley rat calvarial osteoblasts at 10 nM by qPCR analysis; type: functional, cell-based; conditions: TDE = time-dependent effect; procedure, shortened: as §3
# Rattus norvegicus [27] = species: Rattus norvegicus; assay: Osteogenic activity in Sprague-Dawley rat femur drill-hole fracture model assessed as increase in osteoblast recruitment after 2 weeks by calcein labeling-based confocal microscopy relative to vehicle-treated control; type: functional, organism-based; procedure, shortened: as §1
# Calvarial osteoblast [28] = assay: Induction of […] mRNA expression in Sprague-Dawley rat calvarial osteoblasts at 10 nM by qPCR analysis; type: functional, cell-based; conditions: TDE = time-dependent effect; procedure, shortened: as §3
# Rattus norvegicus [29] = assay: Osteogenic activity in Sprague-Dawley rat femur drill-hole fracture model assessed as bone formation at 5 mg/kg/day after 2 weeks by calcein labeling-based confocal microscopy relative to vehicle-treated control; type: functional; procedure, shortened: as §1
# Calvarial osteoblast [30] = assay: Induction of Runx-2 mRNA expression in Sprague-Dawley rat calvarial osteoblasts at 10 nM after 72 hrs by qPCR analysis in presence of noggin; type: functional, cell-based
# Procedure, shortened: (§5)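 Rat calvarial osteoblasts treated for 72 h with 10 nM compound, 100 ng/mL BMP-2 and 50 ng/mL noggin, alone or combined. Runx-2 and osteocalcin mRNA measured by qPCR. Data are mean ± SEM from three independent experiments.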
# Rattus norvegicus [31] = assay: Toxicity in Sprague-Dawley rat assessed as effect on aorta BMP-4 mRNA expression at 1 to 5 mg/kg/day after 2 weeks by qPCR analysis relative to vehicle-treated control; type: organism-based; conditions: in vivo, 336 h
# Calvarial osteoblast [32] = assay: Induction of […] mRNA expression in Sprague-Dawley rat calvarial osteoblasts at 10 nM after 72 hrs by qPCR analysis in presence of noggin; type: functional, cell-based; procedure, shortened: as §5
structure (smiles),measurement,setting,value
O=C(O)c1ccccc1C(=O)NC(Cc1ccccc1)C(=O)N(Cc1ccccc1)CC(OCc1ccccc1)c1ccccc1 (stereo not drawn),Activity,Calvarial osteoblast [1],92.6%
same,Activity,Calvarial osteoblast [2],103.27%
same,Activity,Calvarial osteoblast [3],89.8%
same,Activity,Calvarial osteoblast [4],98.34%
same,Activity,Calvarial osteoblast [5],100.66%
Cc1ccc(S(=O)(=O)OC(CN(Cc2ccccc2)C(=O)C(Cc2ccccc2)NC(=O)c2ccccc2C(=O)O)c2ccccc2)cc1 (stereo not drawn),Activity,Calvarial osteoblast [1],111%
same,Activity,Calvarial osteoblast [2],98.7%
same,Activity,Calvarial osteoblast [3],122%
same,Activity,Calvarial osteoblast [4],109.39%
same,Activity,Calvarial osteoblast [5],141.67%
CC(=O)OC(CNC(=O)C(Cc1ccccc1)NC(=O)c1ccccc1C(=O)O)c1ccccc1 (stereo not drawn),Activity,Calvarial osteoblast [1],103%
same,Activity,Calvarial osteoblast [2],96.03%
same,Activity,Calvarial osteoblast [3],106%
same,Activity,Calvarial osteoblast [4],98.33%
same,Activity,Calvarial osteoblast [5],98.67%
Cc1ccc(S(=O)(=O)OC(CNC(=O)C(Cc2ccccc2)NC(=O)c2ccccc2C(=O)O)c2ccccc2)cc1 (stereo not drawn),Activity,Calvarial osteoblast [1],104%
same,Activity,Calvarial osteoblast [2],114.88%
same,Activity,Calvarial osteoblast [3],119%
same,Activity,Calvarial osteoblast [4],111.78%
same,Activity,Calvarial osteoblast [5],131.75%
O=C(OC(CN(Cc1ccccc1)C(=O)C(Cc1ccccc1)NC(=O)c1ccccc1C(=O)O)c1ccccc1)c1ccccc1 (stereo not drawn),Activity,Calvarial osteoblast [1],112%
same,Activity,Calvarial osteoblast [2],103.15%
same,Activity,Calvarial osteoblast [3],98.4%
same,Activity,Calvarial osteoblast [4],103.15%
same,Activity,Calvarial osteoblast [5],107.69%
CC(=O)OC(CN(Cc1ccccc1)C(=O)C(Cc1ccccc1)NC(=O)c1ccccc1C(=O)O)c1ccccc1 (stereo not drawn),Activity,Calvarial osteoblast [1],100.6%
same,Activity,Calvarial osteoblast [2],98.76%
same,Activity,Calvarial osteoblast [3],88.7%
same,Activity,Calvarial osteoblast [4],83.45%
same,Activity,Calvarial osteoblast [5],89.49%
O=C(O)c1ccccc1C(=O)NC(Cc1ccccc1)C(=O)NCCc1ccccc1 (stereo not drawn),Activity,Calvarial osteoblast [1],132%
same,Activity,Calvarial osteoblast [6],Active
same,Activity,Calvarial osteoblast [2],166.11%
same,Activity,Calvarial osteoblast [3],111%
same,Activity,Calvarial osteoblast [4],114.24%
same,Activity,Calvarial osteoblast [5],122.8%
O=C(O)c1ccccc1C(=O)NC(Cc1ccccc1)C(=O)NCC(OCc1ccccc1)c1ccccc1 (stereo not drawn),Activity,Calvarial osteoblast [1],93.6%
same,Activity,Calvarial osteoblast [2],117.2%
same,Activity,Calvarial osteoblast [3],87.8%
same,Activity,Calvarial osteoblast [4],101.32%
same,Activity,Calvarial osteoblast [5],107.27%
N#CC(CN(Cc1ccccc1)C(=O)C(Cc1ccccc1)NC(=O)c1ccccc1C(=O)O)c1ccccc1 (stereo not drawn),Activity,Calvarial osteoblast [1],92.6%
same,Activity,Calvarial osteoblast [2],96.69%
same,Activity,Calvarial osteoblast [3],83.6%
same,Activity,Calvarial osteoblast [4],89.28%
same,Activity,Calvarial osteoblast [5],97.35%
O=C(O)c1ccccc1C(=O)NC(Cc1ccccc1)C(=O)N(Cc1ccccc1)CC(O)c1ccccc1 (stereo not drawn),Activity,Calvarial osteoblast [1],133%
same,Activity,Calvarial osteoblast [6],Active
same,Activity,Rattus norvegicus [7],Dose-dependent effect
same,Activity,Rattus norvegicus [8],Non-toxic
same,Activity,Calvarial osteoblast [2],137.2%
same,fold change (FC),Rattus norvegicus [9],2.16
same,Activity,Rattus norvegicus [10],Dose-dependent effect
same,Activity,Rattus norvegicus [11],Active
same,Activity,Calvarial osteoblast [12],Active
same,Activity,Rattus norvegicus [13],Non-toxic
same,Activity,Rattus norvegicus [14],Non-toxic
same,Activity,Calvarial osteoblast [3],140%
same,Activity,Calvarial osteoblast [15],tde
same,inhibition,MC3T3-E1 [16],inactive
same,Activity,Calvarial osteoblast [4],155.6%
same,Activity,Rattus norvegicus [17],Active
same,Activity,Rattus norvegicus [18],Active
same,Activity,Rattus norvegicus [19],Active
same,Activity,Rattus norvegicus [20],Active
same,Activity,Rattus norvegicus [21],Active
same,inhibition,MC3T3-E1 [22],Dose-dependent effect
same,Activity,Rattus norvegicus [23],Non-toxic
same,Activity,Calvarial osteoblast [24],tde
same,Activity,Rattus norvegicus [25],Non-toxic
same,Activity,Calvarial osteoblast [26],tde
same,Activity,Rattus norvegicus [27],Dose-dependent effect
same,Activity,Calvarial osteoblast [5],159.5%
same,Activity,Calvarial osteoblast [28],tde
same,fold change (FC),Rattus norvegicus [29],3.12
same,Activity,Calvarial osteoblast [30],inactive
same,Activity,Rattus norvegicus [31],Non-toxic
same,Activity,Calvarial osteoblast [32],inactive
